Reference: ChEMBL document CHEMBL1129574, “Synthesis, structure-activity relationships, and pharmacokinetic properties of dihydroorotate dehydrogenase inhibitors: 2-cyano-3-cyclopropyl-3-hydroxy-N-[3'-methyl-4'-(trifluoromethyl)phenyl ] propenamide and related compounds” (J Med Chem, 1996)

What was measured:
[1] = test system: Rattus norvegicus; assay: In vivo ability to inhibit delayed type hypersensitivity in rat at a concentration of 50 mg/kg; format: functional
Summary of the method: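 Male CFHB rats (160-180 g, n=7-12) sensitized day 0 by tail-base s.c. FCA (0.4 mg M. tuberculosis in liquid paraffin); controls got incomplete adjuvant. Day 7 challenge: soluble M. tuberculosis extract 0.4 mg into right hind footpad, saline in left. Oral dosing once daily days 4-6 and twice day 7 (1 h before, 6 h after). Edema read at 24 h; Student's t-test.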

[2] = biological target: Dihydroorotate dehydrogenase (quinone), mitochondrial (Rattus norvegicus, UniProt Q63707); assay: Inhibitory concentration tested against enzyme dihydroorotate dehydrogenase in rat
[3] = test system: Mus musculus; assay: In vivo ability to inhibit delayed type hypersensitivity in mouse at a concentration of 100 mg/kg; format: functional
Summary of the method: (§1)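 Male CD-1 mice (25–30 g, n = 8-16) sensitized day 0 by s.c. 1 mg methylated BSA in saline/Freund's complete adjuvant; negative controls saline/FCA. Day 7 challenge: MBSA 0.1 mg into right hind footpad, saline in left. Oral dosing once daily days 4–6 plus twice on day 7 (1 h before, 6 h after challenge). Paw edema read 24 h post-challenge; Student's t-test.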

[4] = biological target: Dihydroorotate dehydrogenase (quinone), mitochondrial (Mus musculus, UniProt O35435); assay: Inhibitory concentration tested on enzyme dihydroorotate dehydrogenase in mouse
[5] = test system: Rattus norvegicus; assay: In vivo for its ability to inhibit delayed type hypersensitivity in rat following 10 mg/kg administration.
[6] = test system: Mus musculus; assay: In vivo for its ability to inhibit delayed type hypersensitivity in mouse following 30 mg/kg administration.; format: functional; summary of the method: as §1
[7] = t1/2 in rat plasma after oral dose (10 mg/kg); format: ADME, organism-based
Summary of the method: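 Male Wistar CFHB rats (190–220 g, n=3/time point) given 10 mg/kg orally by gavage (10 mL/kg). Cardiac-puncture blood under ether at 0, 1, 3, 6, 24, 48, 72 h, individual heparinized samples; plasma kept at −20 °C. Levels by HPLC (ODS column, 0.1 M pH 7 phosphate 65%/acetonitrile 35%, UV 300 nm), internal standard, peak-area calibration from spiked blank plasma.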

[8] = t1/2 in mouse plasma after oral dose (30/mg/Kg); format: ADME, organism-based
Summary of the method: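 Male CD-1 mice (25–32 g, n=5/time point) gavaged orally 30 mg/kg (10 mL/kg). Blood by exsanguination under ether at 0, 1, 3, 6, 24, 48, 72 h, pooled per time point, heparinized; plasma stored −20 °C. Drug quantified by reversed-phase HPLC (ODS, pH 7 phosphate/acetonitrile 65:35, UV 300 nm) with internal standard and spiked-plasma calibration.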

Sequence of Dihydroorotate dehydrogenase (quinone), mitochondrial (Mus musculus, UniProt O35435) (O35435 whole entry): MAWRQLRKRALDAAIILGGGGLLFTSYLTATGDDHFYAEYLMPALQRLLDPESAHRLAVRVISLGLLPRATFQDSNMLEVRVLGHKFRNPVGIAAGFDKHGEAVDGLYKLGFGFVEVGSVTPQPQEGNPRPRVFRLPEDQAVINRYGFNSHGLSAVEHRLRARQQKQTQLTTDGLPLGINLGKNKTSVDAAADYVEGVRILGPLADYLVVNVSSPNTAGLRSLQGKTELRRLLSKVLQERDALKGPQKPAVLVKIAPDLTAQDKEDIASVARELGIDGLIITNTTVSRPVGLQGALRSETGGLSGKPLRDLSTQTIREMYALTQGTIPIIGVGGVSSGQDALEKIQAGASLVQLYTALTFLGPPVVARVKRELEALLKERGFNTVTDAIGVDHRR
Sequence of Dihydroorotate dehydrogenase (quinone), mitochondrial (Rattus norvegicus, UniProt Q63707) (Q63707 whole entry): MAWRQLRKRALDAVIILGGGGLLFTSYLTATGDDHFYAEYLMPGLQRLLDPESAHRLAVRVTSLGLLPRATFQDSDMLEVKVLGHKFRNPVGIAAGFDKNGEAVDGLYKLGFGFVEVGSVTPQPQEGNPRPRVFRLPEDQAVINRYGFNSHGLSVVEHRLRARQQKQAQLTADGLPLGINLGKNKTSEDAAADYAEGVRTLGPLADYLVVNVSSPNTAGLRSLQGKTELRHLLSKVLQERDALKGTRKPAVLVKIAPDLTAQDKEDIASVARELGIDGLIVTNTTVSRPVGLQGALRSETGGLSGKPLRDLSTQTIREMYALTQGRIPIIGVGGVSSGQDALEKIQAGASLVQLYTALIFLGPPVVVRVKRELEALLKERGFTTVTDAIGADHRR

SMILES | IC50 [2] [nM] | IC50 [4] [nM] | half-life [7] [h] | half-life [8] [h] | inhibition in vivo at 50 mg/kg [1] [%] | inhibition in vivo at 100 mg/kg [3] [%] | inhibition in vivo at 10 mg/kg [5] [%] | inhibition in vivo at 30 mg/kg [6] [%]
COc1ccc(NC(=O)/C(C#N)=C(\O)C2CC2)cc1 | 186 | 3720 |  |  | 57 | 9 |  | 
N#C/C(C(=O)Nc1ccc(Br)cn1)=C(/O)C1CC1 | 37 |  | 13 | 7 |  |  | 66 | 4
N#C/C(C(=O)Nc1ccc(C(=O)c2ccc(Cl)cc2)cc1)=C(/O)C1CC1 | 590 | 562 |  |  |  |  | -19 | 4
Cc1oncc1C(=O)Nc1ccc(C(F)(F)F)cc1 [LEFLUNOMIDE] | 9 | 30 |  |  |  |  | 78 | 84
N#C/C(C(=O)Nc1ccc(Oc2ccc(C(F)(F)F)cc2)cc1)=C(/O)C1CC1 | 3550 | 1510 |  |  |  |  | 39 | -17
N#C/C(C(=O)Nc1ccc(-c2cccs2)cc1)=C(/O)C1CC1 | 631 | 2510 |  |  |  |  | 34 | 
N#C/C(C(=O)Nc1ccc(Cl)cn1)=C(/O)C1CC1 | 76 | 200 |  |  | 64 | 48 |  | 
N#C/C(C(=O)Nc1ccc(C=Cc2ccc(Cl)cc2)cc1)=C(/O)C1CC1 |  | 22 |  |  | 52 | 19 |  | 
N#C/C(C(=O)Nc1ccc(/C=C/c2ccc(Cl)cc2)cc1)=C(/O)C1CC1 |  | 12600 | > 30 | 43 | 46 | 69 |  | 
N#C/C(C(=O)Nc1ccc(Cl)nc1)=C(/O)C1CC1 |  | 1780 |  |  | 71 |  |  | 9
N#C/C(C(=O)Nc1ccc(C(F)(F)F)cc1)=C(/O)C1CCCC1 | 31600 | 28200 |  |  | 19 | 58 |  | 
N#C/C(C(=O)Nc1ccc(C(N)=O)cc1)=C(/O)C1CC1 | 14100 | > 100000 |  |  | 20 | -18 |  | 
N#C/C(C(=O)Nc1ccc(-c2nc(C(F)(F)F)cs2)cc1)=C(/O)C1CC1 | 3000 | 50000 |  |  |  |  | 30 | 
Cc1cc(Cl)ccc1NC(=O)/C(C#N)=C(\O)C1CC1 | 1250 | 3720 |  |  |  |  | 30 | 54
N#C/C(C(=O)Nc1ccc(C(F)(F)F)cc1)=C(/O)C1CCC1 | 282 | 209 |  |  | 1 | 4 |  | 
N#C/C(C(=O)Nc1ccc(-c2ccccc2)cc1)=C(/O)C1CC1 | 1480 |  |  |  | 70 | 33 |  | 
Cc1cc(NC(=O)/C(C#N)=C(\O)C2CC2)ccc1Br | 50 | 63 | 4 | 2 | 66 | 86 |  | 
N#C/C(C(=O)Nc1ccc(Oc2ccccc2)cc1)=C(/O)C1CC1 | 290 |  |  |  | 6 | 9 |  | 
N#C/C(C(=O)Nc1ccc(-c2ncco2)cc1)=C(/O)C1CC1 | 4270 | 20000 |  |  | 42 | 17 |  | 
N#C/C(C(=O)Nc1ccc(C(=O)O)cc1)=C(/O)C1CC1 | 1480 | 3720 |  |  | 39 | -6 |  | 
CC(=O)c1ccc(NC(=O)/C(C#N)=C(\O)C2CC2)cc1 | 68 | 3800 | 6 | 4 |  | 32 | 59 | 

Further lines, with some results ahead:

IC50 [2] [nM] | IC50 [4] [nM] | half-life [7] [h] | half-life [8] [h] | SMILES | inhibition in vivo at 50 mg/kg [1] [%] | inhibition in vivo at 100 mg/kg [3] [%] | inhibition in vivo at 10 mg/kg [5] [%] | inhibition in vivo at 30 mg/kg [6] [%]
79 | 282 |  |  | Cc1ccc(NC(=O)/C(C#N)=C(\O)C2CC2)cc1Cl | 31 | 43 |  | 
7940 | > 100000 |  |  | N#C/C(C(=O)Nc1ccc(O)cc1)=C(/O)C1CC1 | 37 | -11 |  | 
2140 | 8510 |  |  | N#C/C(C(=O)Nc1ccc(-c2ccc(F)cc2)cc1)=C(/O)C1CC1 |  |  | 79 | 53
 | 5000 | 84 | 68 | N#C/C(C(=O)Nc1ccc(C#Cc2ccc(Cl)cc2)cc1)=C(/O)C1CC1 |  |  | 61 | 61
21 | 47 | 8 | 28 | N#C/C(C(=O)Nc1ccc(C(F)(F)F)cc1)=C(/O)C1CC1 |  |  | 53 | 85
 | 5900 |  |  | N#C/C(C(=O)Nc1ccc(-c2ccco2)cc1)=C(/O)C1CC1 | 58 | -13 |  | 
> 100000 | > 100000 |  |  | N#C/C(C(=O)Nc1ccc(C(F)(F)F)cc1)=C(/O)C1CCCN1 (configuration not stated) | -16 | -4 |  | 
33 | 40 | 2 | 8 | Cc1cc(NC(=O)/C(C#N)=C(\O)C2CC2)ccc1Cl |  |  | 42 | 41
17800 | 11700 |  |  | N#C/C(C(=O)Nc1ccc(C(F)(F)F)cc1)=C(/O)C1CCOC1 (configuration not stated) | 14 | 29 |  | 
21900 | 31600 |  |  | N#C/C(C(=O)Nc1ccc(N)cc1)=C(/O)C1CC1 | 1 | 32 |  | 
 | 1120 |  |  | COC(=O)c1ccc(NC(=O)/C(C#N)=C(\O)C2CC2)cc1 | 59 | 34 |  | 
11700 | 8910 |  |  | N#C/C(C(=O)Nc1ccncc1)=C(/O)C1CC1 | 17 | 22 |  | 
> 100000 | > 100000 |  |  | CN1CCCC1/C(O)=C(\C#N)C(=O)Nc1ccc(C(F)(F)F)cc1 (configuration not stated) | 23 | 10 |  | 
19100 | 2240 |  |  | CN(C(=O)c1ccc(NC(=O)/C(C#N)=C(\O)C2CC2)cc1)c1ccc(Cl)cc1 | 22 | -8 |  | 
44700 | 7940 |  |  | N#C/C(C(=O)Nc1ccc(C(F)(F)F)cc1)=C(/O)C1CCCO1 (configuration not stated) | 11 | 29 |  | 
